Laboratory results taken from publication PMC6045394 (ACS Omega, 2017).

Experiments:
[1] = tested on: P. falciparum chloroquine-sensitive (3D7) strain; assay: In vitro schizonticidal activity, ELISA antiHRPII assay; assay type: cell-based, Plasmodium falciparum; settings: for IC50: Plasmodium falciparum, 3D7, 72 h, read-out: IC50 (μM) ± SD P.f. 3D7
[2] = tested on: P. falciparum chloroquine-resistant (W2) strain; assay: In vitro schizonticidal activity, ELISA antiHRPII assay; assay type: cell-based, Plasmodium falciparum; settings: for SI (selectivity index) P.f. W2: SI = IC50 WI-26-VA4/IC50 P. falciparum strain W2
How it was run: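 W2 parasites grown in human erythrocytes in RPMI 1640 with human plasma, sorbitol-synchronized, plated at 0.05% parasitemia and 1.5% hematocrit. Triplicate drug dilutions for 72 h, freeze-thaw, anti-HRPII ELISA; IC50 is the mean of three assays. WI-26-VA4 fibroblasts: 1:10 serial dilutions (0.1% DMSO), 48 h, MTT read at 550 nm, triplicate. SI = fibroblast IC50 / W2 IC50.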

[3] = tested on: human lung fibroblast cell line WI-26-VA4; assay: In vitro cytotoxicity test, MTT colorimetric assay; assay type: cell-based; settings: WI26VA4, 48 h, read-out: IC50 (μM) ± SD Wi-26VA4
[4] = tested on: S. typhimurium strain TA100; assay: Ames/Salmonella mutagenicity assay; assay type: cell-based, Salmonella typhimurium; settings: with and without metabolic activation (S9), 6.7 to 30.9 μM
How it was run: (§1)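 Microsuspension protocol: overnight cultures (1 × 10^9 cells/mL) concentrated 10× by centrifugation, then exposed to five concentrations (TA100 6.7–30.9 μM; TA98 16.7–77.5 μM), with or without S9, 90 min at 37 °C. Plated in histidine/biotin top agar on minimal glucose agar; his+ revertants counted after 48 h at 37 °C. DMSO negative control; MI = treated/control revertants, MI ≥ 2 mutagenic.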

[5] = tested on: RKO-AS45-1 human cell line; assay: CBMN; assay type: cell-based; settings: 2.5 to 17.7 μM
[6] = tested on: RKO-AS45-1 human cell line; assay: Alkaline comet assay; assay type: cell-based; settings: 17.7 μM vs 2.5 μM
[7] = tested on: S. typhimurium strain TA98; assay: Ames/Salmonella mutagenicity assay; assay type: cell-based, Salmonella typhimurium; settings: with and without metabolic activation (S9), 16.7 to 77.5 μM
How it was run: as §1

CCN(CC)CCCC(C)Nc1ccnc2cc(Cl)ccc12 (stereo not shown) [CQ, chloroquine, reference compound]
IC50 [1]: 0.18 ± 0.05 µM | SI (selectivity index) P.f. W2 [2]: >250 | IC50 [3]: > 100 µM

FCCCCCCCCCCOCCCc1cccnc1 [Compound 7, 3-(3-((10-Fluorodecyl)oxy)propyl)pyridine]
IC50 [1]: 2.3 ± 0.15 µM | SI (selectivity index) P.f. 3D7 ([1]; SI = IC50 WI-26-VA4/IC50 P. falciparum strain 3D7): 12.2 | induction of gene mutations (Ames) [4]: not able to induce gene mutations | nuclear division index (NDI) [5]: None of the concentrations assessed affected the nuclear division index (NDI) values | frequency of micronuclei ([5]; 3 h exposure): altered only at concentrations higher than the IC50 | genotoxic concentration relative to IC50 against P. falciparum [6]: about seven times higher | induction of gene mutations (Ames) [7]: not able to induce gene mutations | increase of in vitro antimalarial activity compared to compound 5c ([2]; P. falciparum W2): 5.8 fold | SI (selectivity index) P.f. W2 [2]: 11.2 | IC50 [3]: 28.2 ± 3.7 µM
